Data published in ChEMBL document CHEMBL3616432, “(+)-Dehydroabietylamine derivatives target triple-negative breast cancer” (Eur J Med Chem, 2015).
pEC50: −log10 of the molar value. Activity calls are given as the source filed them. No cut-off for these calls is given here.

Columns and labels:
MDA-MB-231 [1] = assay: Antiproliferative activity against human triple-negative MDA-MB-231 cells after 72 hrs by CellTiter-Glo assay; type: functional, cell-based; conditions: MDA-MB-231, 72 h
MDA-MB-231 [2] = assay: Antiproliferative activity against human triple-negative MDA-MB-231 cells at 9 uM after 72 hrs by CellTiter-Glo assay; type: functional, cell-based
MCF7 [3] = assay: Antiproliferative activity against human ER-positive MCF7 cells after 72 hrs by CellTiter-Glo assay; type: functional, cell-based
[4] = Half life in human microsomes; type: ADME, Microsome
[5] = Half life in mouse microsomes; type: ADME, Microsome
[6] = Intrinsic clearance in human microsomes; type: ADME, Microsome
[7] = Intrinsic clearance in mouse microsomes; type: ADME, Microsome
[8] = Plasma protein binding in human; type: ADME, cell-free; conditions: read-out: PPB (converted)
[9] = Plasma protein binding in mouse; type: ADME; conditions: read-out: PPB (converted)
[10] = Half life in human plasma; type: ADME, cell-free
Summary of the method: (§1)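 Compound stability incubated in human or mouse plasma; half-life determined, with known drugs as controls.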

[11] = Half life in mouse plasma; type: ADME, cell-free; summary of the method: as §1
[12] = Permeability of the compound at pH 7.4 by PAMPA assay; type: physicochemical; conditions: read-out: permeability
[13] = Apparent permeability from apical to basolateral side in human Caco2 cells; type: ADME, cell-based; conditions: Caco-2
[14] = Apparent permeability from basolateral to apical side in human Caco2 cells; type: ADME, cell-based; conditions: Caco-2
[15] = Efflux ratio of permeability from basolateral to apical side over apical to basolateral side in human Caco2 cells; type: ADME, cell-based; conditions: Caco-2
MDA-MB-231 [16] = assay: Cell cycle arrest in human triple-negative MDA-MB-231 cells assessed as accumulation at G0/G1 phase at 8.5 uM after 12 hrs by propidium iodide staining-based flow cytometry (reference value: 48.36%); type: functional
MDA-MB-231 [17] = assay: Cell cycle arrest in human triple-negative MDA-MB-231 cells assessed as accumulation at G2/M phase at 8.5 uM after 12 hrs by propidium iodide staining-based flow cytometry (reference value: 20.40%); type: functional
MDA-MB-231 [18] = assay: Cell cycle arrest in human triple-negative MDA-MB-231 cells assessed as accumulation at S phase at 8.5 uM after 12 hrs by propidium iodide staining-based flow cytometry (reference value: 31.23%); type: functional
MDA-MB-231 [19] = assay: Induction of DNA fragmentation in human triple-negative MDA-MB-231 cells at 8.5 uM by propidium iodide staining-based flow cytometry; type: functional, cell-based; conditions: TDE = time-dependent effect
MDA-MB-231 [20] = assay: Induction of apoptosis in human triple-negative MDA-MB-231 cells assessed as necrotic cells after 12 hrs by Annexin V-FITC/propidium iodide staining-based flow cytometry (reference value: 0.1%); type: functional
MDA-MB-231 [21] = assay: Induction of apoptosis in human triple-negative MDA-MB-231 cells assessed as late apoptotic cells after 12 hrs by Annexin V-FITC/propidium iodide staining-based flow cytometry (reference value: 3.7%); type: functional
MDA-MB-231 [22] = assay: Induction of apoptosis in human triple-negative MDA-MB-231 cells assessed as viable cells after 12 hrs by Annexin V-FITC/propidium iodide staining-based flow cytometry (reference value: 93.1%); type: functional
MDA-MB-231 [23] = assay: Induction of apoptosis in human triple-negative MDA-MB-231 cells assessed as early apoptotic cells after 12 hrs by Annexin V-FITC/propidium iodide staining-based flow cytometry (reference value: 3.1%); type: functional
MDA-MB-231 [24] = assay: Induction of apoptosis in human triple-negative MDA-MB-231 cells assessed as increase in cleaved PARP level by western blot analysis; type: functional, cell-based; conditions: TDE = time-dependent effect
MDA-MB-231 [25] = assay: Induction of apoptosis in human triple-negative MDA-MB-231 cells assessed as increase in DR5 level after 12 hrs by western blot analysis; type: functional, cell-based
MDA-MB-231 [26] = assay: Induction of apoptosis in human triple-negative MDA-MB-231 cells assessed as increase in cleaved caspase-8 level after 6 to 12 hrs by western blot analysis; type: functional, cell-based
MDA-MB-231 [27] = assay: Induction of apoptosis in human triple-negative MDA-MB-231 cells assessed as increase in cleaved caspase-9 level after 6 to 12 hrs by western blot analysis; type: functional, cell-based
MDA-MB-231 [28] = assay: Induction of apoptosis in human triple-negative MDA-MB-231 cells assessed as increase in cleaved caspase-3 level after 6 to 12 hrs by western blot analysis; type: functional, cell-based
MDA-MB-231 [29] = assay: Induction of apoptosis in human triple-negative MDA-MB-231 cells assessed as decrease in caspase-7 level after 6 to 12 hrs by western blot analysis; type: functional, cell-based
MDA-MB-231 [30] = assay: Induction of apoptosis in human triple-negative MDA-MB-231 cells assessed as cell shrinkage at 16 uM after 6 to 48 hrs by microscopic analysis; type: functional, cell-based
MDA-MB-231 [31] = assay: Induction of apoptosis in human triple-negative MDA-MB-231 cells assessed as cell detachment at 16 uM after 6 to 48 hrs by microscopic analysis; type: functional, cell-based
MDA-MB-231 [32] = assay: Induction of apoptosis in human triple-negative MDA-MB-231 cells assessed as cell death at 16 uM after 6 to 48 hrs by microscopic analysis; type: functional, cell-based
[33] = Permeability of the compound at pH 7.4 assessed as drug retention by PAMPA assay; type: physicochemical
MDA-MB-231 [34] = assay: Antiproliferative activity against human triple-negative MDA-MB-231 cells at 35 uM after 72 hrs by CellTiter-Glo assay; type: functional, cell-based
Homo sapiens = organism: Homo sapiens; assay: Antiproliferative activity against human ER-positive MA11 cells at 48 uM after 72 hrs by CellTiter-Glo assay; type: functional
MCF7 [35] = assay: Antiproliferative activity against human ER-positive MCF7 cells at 48 uM after 72 hrs by CellTiter-Glo assay; type: functional, cell-based
MDA-MB-231 [36] = assay: Cell cycle arrest in human triple-negative MDA-MB-231 cells assessed as accumulation at G0/G1 phase at 30.0 uM after 12 hrs by propidium iodide staining-based flow cytometry (reference value: 48.36%); type: functional
MDA-MB-231 [37] = assay: Cell cycle arrest in human triple-negative MDA-MB-231 cells assessed as accumulation at G2/M phase at 30.0 uM after 12 hrs by propidium iodide staining-based flow cytometry (reference value: 20.40%); type: functional
MDA-MB-231 [38] = assay: Cell cycle arrest in human triple-negative MDA-MB-231 cells assessed as accumulation at S phase at 30.0 uM after 12 hrs by propidium iodide staining-based flow cytometry (reference value: 31.23%); type: functional
MDA-MB-231 [39] = assay: Induction of DNA fragmentation in human triple-negative MDA-MB-231 cells at 30 uM by propidium iodide staining-based flow cytometry; type: functional, cell-based
MDA-MB-231 [40] = assay: Cell cycle arrest in human triple-negative MDA-MB-231 cells assessed as accumulation at G0/G1 phase at 2.5 uM after 12 hrs by propidium iodide staining-based flow cytometry (reference value: 48.36%); type: functional
MDA-MB-231 [41] = assay: Cell cycle arrest in human triple-negative MDA-MB-231 cells assessed as accumulation at G2/M phase at 2.5 uM after 12 hrs by propidium iodide staining-based flow cytometry (reference value: 20.40%); type: functional
MDA-MB-231 [42] = assay: Cell cycle arrest in human triple-negative MDA-MB-231 cells assessed as accumulation at S phase at 2.5 uM after 12 hrs by propidium iodide staining-based flow cytometry (reference value: 31.23%); type: functional
MDA-MB-231 [43] = assay: Induction of apoptosis in human triple-negative MDA-MB-231 cells at 2.5 uM after 6 to 48 hrs by microscopic analysis; type: functional, cell-based
MDA-MB-231 [44] = assay: Antiproliferative activity against human triple-negative MDA-MB-231 cells at <= 50 uM after 72 hrs by CellTiter-Glo assay; type: functional, cell-based
HEK293 = assay: Cytotoxicity against HEK293 cells at <= 50 uM after 72 hrs by CellTiter-Glo assay; type: cell-based; conditions: human, hek293, 72 h
HepG2 = assay: Cytotoxicity against human HepG2 cells at <= 50 uM after 72 hrs by CellTiter-Glo assay; type: cell-based; conditions: hepg2, 72 h
MDA-MB-231 [45] = assay: Antiproliferative activity against human triple-negative MDA-MB-231 cells at 29 uM after 72 hrs by CellTiter-Glo assay; type: functional, cell-based
MDA-MB-231 [46] = assay: Cell cycle arrest in human triple-negative MDA-MB-231 cells assessed as accumulation at G0/G1 phase at 28.5 uM after 12 hrs by propidium iodide staining-based flow cytometry (reference value: 48.36%); type: functional
MDA-MB-231 [47] = assay: Cell cycle arrest in human triple-negative MDA-MB-231 cells assessed as accumulation at G2/M phase at 28.5 uM after 12 hrs by propidium iodide staining-based flow cytometry (reference value: 20.40%); type: functional
MDA-MB-231 [48] = assay: Cell cycle arrest in human triple-negative MDA-MB-231 cells assessed as accumulation at S phase at 28.5 uM after 12 hrs by propidium iodide staining-based flow cytometry (reference value: 31.23%); type: functional

CC(C)c1ccc2c(c1)CC[C@H]1[C@](C)(CNS(=O)(=O)c3c(F)c(F)c(F)c(F)c3F)CCC[C@]21C
pEC50 (MDA-MB-231 [1]): 5.05
Activity (MDA-MB-231 [2]): Active
Activity (MCF7 [3]): inactive
half-life [4]: 0.93 h
half-life [5]: 0.51 h
CLint scaled [6]: 22.3 mL/min/kg
CLint scaled [7]: 112 mL/min/kg
fraction unbound [8]: 0.052
fraction unbound [9]: 0.007
half-life [10]: 6.76 h
half-life [11]: 37.7 h
Papp [12]: 62.5 ×10⁻⁶ cm/s
Papp A→B [13]: 1.96 ×10⁻⁶ cm/s
Papp B→A [14]: 1.57 ×10⁻⁶ cm/s
efflux ratio [15]: 0.8
Activity (MDA-MB-231 [16]): 61.26%
Activity (MDA-MB-231 [17]): 18.37%
Activity (MDA-MB-231 [18]): 20.37%
Activity (MDA-MB-231 [19]): tde
Activity (MDA-MB-231 [20]): 0.5%
Activity (MDA-MB-231 [21]): 16.7%
Activity (MDA-MB-231 [22]): 61.5%
Activity (MDA-MB-231 [23]): 21.3%
Activity (MDA-MB-231 [24]): tde
Activity (MDA-MB-231 [25]): Active
Activity (MDA-MB-231 [26]): Active
Activity (MDA-MB-231 [27]): Active
Activity (MDA-MB-231 [28]): Active
Activity (MDA-MB-231 [29]): Active
Activity (MDA-MB-231 [30]): Active
Activity (MDA-MB-231 [31]): Active
Activity (MDA-MB-231 [32]): Active
permeability [33]: 60.4%

CC(C)c1ccc2c(c1)CC[C@H]1[C@](C)(CNS(=O)(=O)c3ccc(C=O)cc3)CCC[C@]21C
Activity (MDA-MB-231 [34]): Active
Activity (Homo sapiens): Active
Activity (MCF7 [35]): inactive
Activity (MDA-MB-231 [36]): 63.41%
Activity (MDA-MB-231 [37]): 16.89%
Activity (MDA-MB-231 [38]): 19.7%
Activity (MDA-MB-231 [39]): Active
Activity (MDA-MB-231 [20]): 0.2%
Activity (MDA-MB-231 [21]): 6%
Activity (MDA-MB-231 [22]): 90.4%
Activity (MDA-MB-231 [23]): 3.4%
Activity (MDA-MB-231 [24]): tde
Activity (MDA-MB-231 [25]): Active
Activity (MDA-MB-231 [26]): Active
Activity (MDA-MB-231 [27]): Active
Activity (MDA-MB-231 [28]): Active
Activity (MDA-MB-231 [29]): Active

CN[C@@H]1C[C@H]2O[C@@](C)([C@@H]1OC)n1c3ccccc3c3c4c(c5c6ccccc6n2c5c31)C(=O)NC4 [STAUROSPORINE]
Activity (MDA-MB-231 [40]): 43.5%
Activity (MDA-MB-231 [41]): 23.28%
Activity (MDA-MB-231 [42]): 33.22%
Activity (MDA-MB-231 [20]): 0.5%
Activity (MDA-MB-231 [22]): 55.7%
Activity (MDA-MB-231 [23]): 25%
Activity (MDA-MB-231 [43]): inactive

CC(C)c1cc2c(cc1O)[C@@]1(C)CCCC(C)(C)[C@@H]1CC2 [FERRUGINOL]
Activity (MDA-MB-231 [44]): Active
Activity (HEK293): Non-toxic
Activity (HepG2): Non-toxic
Activity (MDA-MB-231 [45]): Active
Activity (MDA-MB-231 [46]): 50.76%
Activity (MDA-MB-231 [47]): 19.54%
Activity (MDA-MB-231 [48]): 29.7%
Activity (MDA-MB-231 [20]): 0.2%
Activity (MDA-MB-231 [21]): 9.6%
Activity (MDA-MB-231 [22]): 85.8%
Activity (MDA-MB-231 [23]): 4.4%
Activity (MDA-MB-231 [24]): tde
Activity (MDA-MB-231 [25]): Active
Activity (MDA-MB-231 [27]): inactive
Activity (MDA-MB-231 [29]): Active
